A selection: hits, their analogues and other compounds. The true share with any hit is near 3.6%.
SR-BI DiI-HDL act = activators of SR-BI mediated HDL lipid uptake; 320,000 compounds, 0.096% hits; activation, % at 12.5 µM; CHO ldlA[mSR-BI] cells, DiI-HDL uptake fluorescence, 3 h; 100 = double the neutral-control signal;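 active = mean replicate activation of at least 60% and every replicate at or above 60%; inconclusive = mean or all-replicate condition met, but not both; inactive = mean below 60% and not all replicates reaching 60%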;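 note: 0% = median plate neutral-control signal and 100% = twice that signal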
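Assay system: LDL receptor-deficient CHO ldlA cells overexpressing murine SR-BI / Medium: BSA-supplemented, HEPES-buffered Ham's F12, pH 7.4 / Probe or stimulus: DiI-labelled HDL at 10 µg/mL final / Timing: compound with DiI-HDL co-incubation, 3 h at 37 °C / Technique: bottom-read cell fluorescence after medium removal, ex 550/em 595 nm / Measure: HDL uptake via cellular fluorescence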
HSF-1 act = increases HSF-1 driven luciferase reporter signal. NIH3T3-HGL HSF-1 luciferase reporter, MG132, 8 h; 100% = twice DMSO control signal. activation, % at 9 µM. 300,000 compounds, 1.7% hits. AID 504408;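 active = mean replicate activation of at least 50% with a set share of replicates each reaching 50%; inconclusive = only one of those two conditions met; inactive = mean below 50% and too few replicates reaching it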;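 note: 0% = median of the neutral control wells and 100% = twice that signal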
MITF TRPM1 HTS = MITF TRPM1 promoter activation in melanoma cells. SK-MEL-5 TRPM1-promoter luciferase, 24 h; % of positive control, neutral wells = 0. activation, % at 12.5 µM. 300,000 compounds, 0.75% hits;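 active = mean activation of at least 80% with every replicate also reaching 80%; inconclusive = mean reaches 80% but some replicate falls short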;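 note: 0% = neutral control wells and 100% = parthenolide positive control wells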
Wnt bcat act = activators of Wnt/beta-catenin signaling; 300,000 compounds, 1.2% hits; Wnt/beta-catenin reporter cell assay, activator, plate reader; AID 743398; activation, % at 9.35 µM; in the data active = activation above about 30%, passing the limit was not always enough; inconclusive = no clear call, values can overlap the other calls;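 note: 0% = neutral control wells and 100% = positive control wells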
SR-BI HDL uptake = inhibitors of mouse SR-BI mediated HDL lipid uptake. Q61009. ldlA[mSR-BI] CHO cells, DiI-HDL uptake fluorescence, 3 h. inhibition, % at 12.5 µM. 320,000 compounds, 0.96% hits;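 active = mean replicate inhibition of at least 70% and a set share of replicates each scoring 70 or more; inconclusive = meets just one of the two criteria; inactive = fails both criteria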;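 note: 0% = median of neutral control wells and 100% = median of positive control wells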
Target sequence (Q61009 whole entry, looked up): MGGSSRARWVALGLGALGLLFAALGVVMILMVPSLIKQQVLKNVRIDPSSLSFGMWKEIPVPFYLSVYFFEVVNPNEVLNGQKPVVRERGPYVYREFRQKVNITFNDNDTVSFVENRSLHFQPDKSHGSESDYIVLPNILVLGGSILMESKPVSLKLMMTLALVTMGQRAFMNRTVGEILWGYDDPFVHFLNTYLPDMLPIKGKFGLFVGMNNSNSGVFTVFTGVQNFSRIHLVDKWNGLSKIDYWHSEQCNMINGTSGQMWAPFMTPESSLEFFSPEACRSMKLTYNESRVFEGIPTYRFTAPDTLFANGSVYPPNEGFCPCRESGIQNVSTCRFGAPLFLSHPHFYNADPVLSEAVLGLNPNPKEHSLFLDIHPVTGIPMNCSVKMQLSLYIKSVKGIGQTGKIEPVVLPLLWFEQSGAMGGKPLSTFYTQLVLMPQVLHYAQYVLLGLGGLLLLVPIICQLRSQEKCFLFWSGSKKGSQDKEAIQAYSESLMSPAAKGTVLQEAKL
The depositor's hits bear a star.

COC(=O)c1cc2c(c3c4cc(C)ccc4n(S(=O)(=O)c4ccc(C)cc4)c13)C(=O)N(Cc1ccc(C(F)(F)F)cc1)C2 was read as Wnt bcat act -2.
CNc1nc(-c2ccc3c(c2)CCN3S(=O)(=O)c2ccccc2)c(C)s1 was read as SR-BI DiI-HDL act -26, HSF-1 act 13, MITF TRPM1 HTS -13, Wnt bcat act -3 and SR-BI HDL uptake 26.
`CCOC(=O)c1cnc(Nc2nc3ccccc3o2)nc1C` gave SR-BI DiI-HDL act -8, HSF-1 act -35, MITF TRPM1 HTS -59, Wnt bcat act 15 and SR-BI HDL uptake 8.
Fc1ccc(N2CCN(Cc3ccccn3)CC2)cc1 was read as SR-BI DiI-HDL act 15, HSF-1 act 0, MITF TRPM1 HTS -7, Wnt bcat act 40* and SR-BI HDL uptake -15.
For CCN(CC)c1ccc(NC(=O)CCCOc2cccc(C)c2)cc1 the results were SR-BI DiI-HDL act -3, HSF-1 act -5, MITF TRPM1 HTS -9, Wnt bcat act 1 and SR-BI HDL uptake 3.
Screening CC(=O)Oc1ccc(Cl)cc1/C=C/c1cc(OC(C)=O)c2ccccc2n1 returned HSF-1 act 8 and Wnt bcat act 4.
Screening FC(F)(F)c1ccccc1CN1CCCc2nc(-c3ccc(Br)cc3)ccc21 returned Wnt bcat act 4.
Cc1ccc(NS(=O)(=O)c2ccc3c(c2)n(C)c(=O)n3C)cc1 was read as SR-BI DiI-HDL act 135*, HSF-1 act -2, MITF TRPM1 HTS -5 and SR-BI HDL uptake -135.
For CC(=O)Nc1ccc(-c2csc(Nc3ncccn3)n2)cc1 the results were HSF-1 act 45, MITF TRPM1 HTS 58 and Wnt bcat act 33*.
For Cc1cc2sc3nc(=O)n(-c4ccccc4)c(=O)n3c2cc1C the results were HSF-1 act 46 and Wnt bcat act 71*.
CCc1ccc(Nc2ncnc3nc[nH]c23)cc1 was read as SR-BI DiI-HDL act 4, HSF-1 act 30, MITF TRPM1 HTS 96*, Wnt bcat act 47* and SR-BI HDL uptake -4.
`CC(C)(C)N1CC(C(=O)Nc2ccc(S(=O)(=O)N3CCCCC3)cc2)CC1=O` (configuration not stated) gave SR-BI DiI-HDL act 23, HSF-1 act 2, MITF TRPM1 HTS -8, Wnt bcat act -2 and SR-BI HDL uptake -23.
Cc1cc(C(=O)N2CCC2(C)C(=O)NS(=O)(=O)c2ccccc2Cl)nn1C (configuration not stated) was read as Wnt bcat act 1.
For CON(C)C(=O)/C=C/CCCCNC(=O)OC(C)(C)C the results were SR-BI DiI-HDL act 63*, MITF TRPM1 HTS 16, Wnt bcat act -1 and SR-BI HDL uptake -63.
Screening c1csc(-c2nc(-c3ccc(-c4ccon4)s3)no2)c1 returned SR-BI DiI-HDL act -1, HSF-1 act 40, MITF TRPM1 HTS 38, Wnt bcat act 42* and SR-BI HDL uptake 1.
`COc1ccccc1C(O)c1ncc(-c2cccc3ccccc23)[nH]1` (configuration not stated) gave Wnt bcat act -6.
CC1CCc2c(C(=O)Nc3ccccn3)csc2C1 (configuration not stated) was read as MITF TRPM1 HTS 75 and Wnt bcat act 52*.
For Cc1[nH]c2ccccc2c1C(=O)/C=C\c1ccccc1Cl the results were SR-BI DiI-HDL act -14, HSF-1 act 46, MITF TRPM1 HTS 19 and SR-BI HDL uptake 14.
For COCCn1c(SCC(=O)Nc2ccc(NC(=O)c3ccco3)c(OC)c2)nc2ccccc2c1=O the results were SR-BI DiI-HDL act -74, HSF-1 act 13, MITF TRPM1 HTS 0, Wnt bcat act -4 and SR-BI HDL uptake 74*.
For COC(=O)C1CCN(C(=O)COc2ccc(S(=O)(=O)N3CCOCC3)cc2Cl)CC1 the results were SR-BI DiI-HDL act -15, MITF TRPM1 HTS -10, Wnt bcat act -1 and SR-BI HDL uptake 15.
For O=C(Nc1ccccc1N1CCN(C(=O)c2ccccc2)CC1)c1cccc(Cl)c1 the results were HSF-1 act 18, MITF TRPM1 HTS 3 and Wnt bcat act -1.
Screening CC(C)CNCC(=O)N1c2ccccc2Sc2ccccc21 returned SR-BI DiI-HDL act 7, HSF-1 act -1, MITF TRPM1 HTS -8, Wnt bcat act -5 and SR-BI HDL uptake -7.
`COc1cccc(/C=N/Nc2nc3ccccc3[nH]2)c1OC` gave SR-BI DiI-HDL act -8, HSF-1 act 38, Wnt bcat act 24 and SR-BI HDL uptake 8.
Screening Cc1cc(NC(=O)c2cc3cccc([N+](=O)[O-])c3[nH]2)ccc1F returned SR-BI DiI-HDL act -77, HSF-1 act inconclusive, MITF TRPM1 HTS 53, Wnt bcat act 41* and SR-BI HDL uptake 77*.
Oc1ccc(C[C@H]2CNC(=S)N2CC2CCCN2C[C@H](Cc2ccc(O)cc2)N2C[C@H](Cc3ccccc3)N(CC3CCCCCC3)C2=S)cc1 (some centres not stated) was read as SR-BI DiI-HDL act 68*, MITF TRPM1 HTS -20, Wnt bcat act -4 and SR-BI HDL uptake -68.
For CCOC(=O)c1ccc(NC(=O)c2cnccn2)cc1 the results were SR-BI DiI-HDL act 6, HSF-1 act 14, MITF TRPM1 HTS 119*, Wnt bcat act 28 and SR-BI HDL uptake -6.
CC(=O)Nc1cc(-c2ccccc2CN(C)C)cn2c(-c3ccc(C(C)=O)cc3)cnc12 was read as Wnt bcat act 0.
`OCC1CCCN(C(=S)Nc2ccc(Nc3ccccc3)cc2)C1` (configuration not stated) gave SR-BI DiI-HDL act -26, HSF-1 act 74*, MITF TRPM1 HTS 49, Wnt bcat act 3 and SR-BI HDL uptake 26.
For NS(=O)(=O)c1ccc(N/N=C/C=C/c2ccccc2[N+](=O)[O-])cc1 the results were SR-BI DiI-HDL act -48, HSF-1 act inconclusive, MITF TRPM1 HTS 64, Wnt bcat act 25 and SR-BI HDL uptake 48.
Screening COc1ccccc1C(=O)NC(=S)Nc1ccc(NC(=O)c2ccco2)cc1 returned SR-BI DiI-HDL act -53, HSF-1 act -11, MITF TRPM1 HTS 10, Wnt bcat act 6 and SR-BI HDL uptake 53.
Screening CCOc1cc(NC(=S)Nc2ccccc2OC)c(OCC)cc1NC(=O)c1ccccc1C returned SR-BI DiI-HDL act -87, HSF-1 act 7, MITF TRPM1 HTS -15, Wnt bcat act 0 and SR-BI HDL uptake 87*.
Cc1cc(C)n(Cc2ccc(NC(=O)c3nn(C)cc3[N+](=O)[O-])cc2)n1 was read as SR-BI DiI-HDL act -27, HSF-1 act 131*, MITF TRPM1 HTS -36 and SR-BI HDL uptake 27.
`O=C(NCc1ccccn1)c1cc(-c2ccc(-c3ccccc3)cc2)nc2ccccc12` gave SR-BI DiI-HDL act -12, HSF-1 act 84*, MITF TRPM1 HTS 23, Wnt bcat act -8 and SR-BI HDL uptake 12.
`CCCc1nc2oc3ccccc3c(=O)c2c(=O)n1-c1ccccc1` gave HSF-1 act 42 and Wnt bcat act 15.
O=C(CCNC(=O)N1CC(=O)Nc2ccccc21)NCc1ccccc1 was read as Wnt bcat act 0.
Screening COC(=O)C1=C(C)N(Cc2cccc(C(F)(F)F)c2)C(=NCc2ccc(OC)cc2)NC1c1ccc(F)cc1 (configuration not stated) returned Wnt bcat act -21.
